From ChEMBL document CHEMBL2040765, “Synthesis and anticancer activity of a series of norcantharidin analogues” (2012) come the findings set out here.

Type in all cases: functional
Test [1] has as its system HT-29. Briefly: Growth inhibition of human HT-29 cells after 72 hrs y MTT assay. To be noted: HT-29, 72 h. In outline:
(§1)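 Cells kept in DMEM with 10% FBS, 10 mM sodium bicarbonate, penicillin, streptomycin and 4 mM glutamine at 37 °C under 5% CO2. Log-phase cells were plated in duplicate at 2500–4000 cells/well. After 24 h, compound in medium was added; analogue stocks were 40 mM in DMSO. Growth was read after 72 h by MTT absorbance at 540 nm in dose-response testing.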
On the technique in general: Formazan colour is commonly taken as a measure of viable cells.

Test [2] in a line: Growth inhibition of human SJ-G2 cells after 72 hrs y MTT assay. The conditions noted are these: SJ-G2, 72 h. In outline: as §1
The nature of test [3]: Growth inhibition of human BE(2)-C cells after 72 hrs y MTT assay. In outline:
as §1

In test [4] the test system is SW480. Briefly: Growth inhibition of human SW480 cells after 72 hrs y MTT assay. The conditions noted are these: SW480, 72 h. In outline:
as §1

Test [5] relates to MCF7. Briefly: Growth inhibition of human MCF7 cells after 72 hrs y MTT assay. The conditions noted are these: MCF7, 72 h. In outline: as §1
The subject of test [6] is A2780. Description: Growth inhibition of human A2780 cells after 72 hrs y MTT assay. The conditions noted are these: A2780, 72 h. In outline: as §1
Test [7] has as its system NCI-H460. Description: Growth inhibition of human H460 cells after 72 hrs y MTT assay. The conditions noted are these: NCI-H460, 72 h. In outline: as §1
The subject of test [8] is A-431. Briefly: Growth inhibition of human A431 cells after 72 hrs y MTT assay. The conditions noted are these: A-431, 72 h. The method in brief:
as §1

The test system of test [9] is DU-145. Briefly: Growth inhibition of human DU145 cells after 72 hrs y MTT assay. The conditions noted are these: DU-145, 72 h. The method in brief: as §1
In test [10] the test system is HT-29. Briefly: Growth inhibition of human HT-29 cells at 100 uM after 72 hrs y MTT assay. To be noted: Homo sapiens, HT-29, 72 h; read-out: GI. In outline:
(§2)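 Log-phase cells in supplemented DMEM (10% FBS, 4 mM glutamine, antibiotics; 37 °C, 5% CO2) were plated in duplicate at 2500–4000 cells/well. Compound was added 24 h later at a fixed 100 µM, from 40 mM DMSO stocks. After 72 h, MTT absorbance was read at 540 nm and expressed as percent growth inhibition; 100% means total inhibition.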

A short description of test [11]: Growth inhibition of human SJ-G2 cells at 100 uM after 72 hrs y MTT assay. To be noted: Homo sapiens, SJ-G2, 72 h; read-out: GI. In outline:
as §2

The nature of test [12]: Growth inhibition of human BE(2)-C cells at 100 uM after 72 hrs y MTT assay. To be noted: Homo sapiens, BE(2)-C, 72 h; read-out: GI. The method in brief:
as §2

The test system of test [13] is SW480. Description: Growth inhibition of human SW480 cells at 100 uM after 72 hrs y MTT assay. To be noted: Homo sapiens, SW480, 72 h; read-out: GI. In outline: as §2
Test [14] deals with MCF7. Description: Growth inhibition of human MCF7 cells at 100 uM after 72 hrs y MTT assay. To be noted: Homo sapiens, MCF7, 72 h; read-out: GI. In outline:
as §2

The test system of test [15] is NCI-H460. Description: Growth inhibition of human H460 cells at 100 uM after 72 hrs y MTT assay. The method in brief: as §2
Test [16] deals with A-431. Briefly: Growth inhibition of human A431 cells at 100 uM after 72 hrs y MTT assay. The method in brief: as §2
The test system of test [17] is DU-145. Briefly: Growth inhibition of human DU145 cells at 100 uM after 72 hrs y MTT assay. The method in brief:
as §2

For orientation: GI50 means the concentration giving 50% growth inhibition. Take `CCCCCCCCO[C@H]1OC(=O)[C@H]2[C@@H]1[C@@H]1CC[C@H]2O1`: the 50% growth inhibitory concentration (GI50) came out at 40 µM in test [1]; 45 µM in test [2]; 51 µM in test [3]; 49 µM in test [4]; 36 µM in [5]; 28 µM in [6]. Further, the 50% growth inhibitory concentration (GI50) is greater than 100 µM in test [7], 72 µM in [8] and 86 µM in test [9].

In the case of `O=C1O[C@H](OCCCOP(=O)(OCC(Cl)(Cl)Cl)OCC(Cl)(Cl)Cl)[C@@H]2[C@H]1[C@H]1CC[C@@H]2O1`, the GI50 is 37 µM in [1]; 41 µM in test [2]; greater than 100 µM in test [3]; greater than 100 µM in test [4]; 89 µM in test [5]; 81 µM in test [6]. Also, the concentration for 50% growth inhibition (GI50) in [7], in test [8] and in test [9] was greater than 100 µM in each case.

Turning to `CCCCCCO[C@@H]1OC(=O)[C@H]2[C@@H]1[C@@H]1CC[C@H]2O1`, the concentration for 50% growth inhibition (GI50) in test [3], in [4], in test [5], in test [6], in [7] and in [8] was greater than 100 µM each time. This compound also gave a 50% growth inhibitory concentration (GI50) in test [9] greater than 100 µM.

On to `O=C1O[C@H](O)[C@@H]2[C@H]1[C@H]1CC[C@@H]2O1`, for which the GI50 in test [1] is 14 µM; in [2] it was 15 µM; in test [3], 28 µM; in test [4], greater than 100 µM; in test [5], greater than 100 µM; in [6] it was greater than 100 µM. The concentration for 50% growth inhibition (GI50) in test [7], in test [8] and in [9] was greater than 100 µM each time.

Consider `C#CCCCCO[C@H]1OC(=O)[C@H]2[C@@H]1[C@@H]1CC[C@H]2O1`, for which the GI50 is 51 µM in test [1]; 55 µM in test [2]; greater than 100 µM in test [3]; greater than 100 µM in test [4]; greater than 100 µM in test [5]; greater than 100 µM in test [6]. In addition, the 50% growth inhibitory concentration (GI50) in [7], in [8] and in test [9] was greater than 100 µM each time.

As for `O=C1O[C@H](OCCCOP(=O)(O)O)[C@@H]2[C@H]1[C@H]1CC[C@@H]2O1`, the GI50 in test [1] turned out to be 42 µM; in test [2] it was 57 µM; in [3] it was 67 µM; in test [4], 65 µM; in test [5] it was 45 µM; in [6], 33 µM. Also, the GI50 came out at 52 µM in test [8] and 65 µM in [9].

Regarding `O=C1OC(=O)C2C3CCC(O3)C12` (centres undefined) [DEMETHYL-CANTHARIDIN], the 50% growth inhibitory concentration (GI50) in test [1] came out at 23 µM; in test [2], 23 µM; in test [3], 36 µM; in test [4] it was 41 µM; in test [5], 34 µM; in [6] it was 27 µM. The GI50 in test [7] was greater than 100 µM; in test [8] it was 72 µM; in [9], 90 µM.

`CC(C)O[C@H]1OC(=O)[C@H]2[C@@H]1[C@@H]1CC[C@H]2O1`: the GI50 in [1] is 19 µM; in test [2], 21 µM; in test [3], 44 µM; in [4], 94 µM; in [5], greater than 100 µM; in test [6], greater than 100 µM. Further, the GI50 in test [7], in test [8] and in [9] was greater than 100 µM each time.

In the case of `C=CCO[C@H]1OC(=O)[C@H]2[C@@H]1[C@@H]1CC[C@H]2O1`, the GI50 in [5], in test [7], in test [8] and in [9] was greater than 100 µM in each case.

For `CCCCOC1OC(=O)[C@H]2[C@@H]1[C@@H]1CC[C@H]2O1` (single isomer, unassigned), the GI50 is 50 µM in test [1]; 32 µM in [2]; 93 µM in test [3]; greater than 100 µM in test [4]; greater than 100 µM in [5]; greater than 100 µM in test [6]. The 50% growth inhibitory concentration (GI50) in test [7], in test [8] and in test [9] was greater than 100 µM throughout.

Turning to `C/C=C/CO[C@@H]1OC(=O)[C@H]2[C@@H]1[C@@H]1CC[C@H]2O1`, the concentration for 50% growth inhibition (GI50) is 31 µM in test [1]; 35 µM in [2]; 63 µM in test [3]; greater than 100 µM in test [4]; greater than 100 µM in [5]; greater than 100 µM in [6]. Besides, the concentration for 50% growth inhibition (GI50) in [7], in test [8] and in test [9] was greater than 100 µM throughout.

In the case of `C/C=C/CO[C@H]1OC(=O)[C@H]2[C@@H]1[C@@H]1CC[C@H]2O1`, the GI50 in test [1] turned out to be 42 µM; in [2], 55 µM; in test [3], 84 µM; in test [4], 93 µM; in test [5], 77 µM; in test [6], 57 µM. Besides, the GI50 in test [7], in test [8] and in [9] was greater than 100 µM in each case.

In the case of `CC(C)(C)O[C@H]1OC(=O)[C@H]2[C@@H]1[C@@H]1CC[C@H]2O1`, the GI50 was 52 µM in [1]; 48 µM in [2]; greater than 100 µM in test [3]; greater than 100 µM in [4]; greater than 100 µM in test [5]; greater than 100 µM in [6]. In addition, the GI50 in [7], in test [8] and in [9] was greater than 100 µM in each case.

Regarding `C=CCO[C@@H]1OC(=O)[C@H]2[C@@H]1[C@@H]1CC[C@H]2O1`, the GI50 in test [3], in [4], in [5], in [6], in [7] and in [8] was greater than 100 µM each time. The same compound displayed a concentration for 50% growth inhibition (GI50) in test [9] greater than 100 µM.

Turning to `CCOP(=O)(OCC)OCCCO[C@H]1OC(=O)[C@H]2[C@@H]1[C@@H]1CC[C@H]2O1`, the GI50 in test [1] came out at 17 µM; in [2], 43 µM; in [3] it was 9 µM; in test [4], 9 µM; in test [5], 20 µM; in test [6] it was 22 µM. Further, the GI50 was greater than 100 µM in test [7], 87 µM in test [8] and 84 µM in test [9].

For the compound `CCCCCO[C@H]1OC(=O)[C@H]2[C@@H]1[C@@H]1CC[C@H]2O1`, the 50% growth inhibitory concentration (GI50) in test [1] was determined as 32 µM; in test [2], 37 µM; in test [3] it was 38 µM; in test [4] it was 39 µM; in test [5], 27 µM; in [6], 20 µM. For the same compound, the values for the concentration for 50% growth inhibition (GI50) in test [7], in test [8] and in test [9] were greater than 100 µM, 68 µM and greater than 100 µM, respectively.

On to `CCO[C@H]1OC(=O)[C@H]2[C@@H]1[C@@H]1CC[C@H]2O1`, for which the 50% growth inhibitory concentration (GI50) in test [1] is 77 µM; in [2], 49 µM; in [3] it was greater than 100 µM; in test [4], greater than 100 µM; in test [5] it was greater than 100 µM; in test [6], greater than 100 µM. In addition, the GI50 in test [7], in test [8] and in test [9] was greater than 100 µM each time.

Regarding `O=C1O[C@@H](OCC2CO2)[C@@H]2[C@H]1[C@H]1CC[C@@H]2O1` (stereo in doubt; 22), the inhibition of growth at 100 µM in test [10] is 74%; in [11], 76%; in test [12], 38%; in [13], 28%; in test [14] it was 40%. In addition, the “growth inhibition (GI)” value in test [15] turned out to be 14%; in [16], 28%; in test [17], 30%.

For `O=C1O[C@H](OCCCOP(=O)(Oc2ccccc2)Oc2ccccc2)[C@@H]2[C@H]1[C@H]1CC[C@@H]2O1`, the concentration for 50% growth inhibition (GI50) is 40 µM in test [1]; 40 µM in test [2]; greater than 100 µM in [3]; greater than 100 µM in test [4]; greater than 100 µM in [5]; greater than 100 µM in test [6]. Besides, the GI50 in test [7], in test [8] and in test [9] was greater than 100 µM throughout.

As for `O=C1O[C@H](OC2CCCCC2)[C@@H]2[C@H]1[C@H]1CC[C@@H]2O1`, the GI50 was 45 µM in [1]; 41 µM in [2]; greater than 100 µM in test [3]; greater than 100 µM in [4]; greater than 100 µM in test [5]; greater than 100 µM in [6]. Also, the GI50 in [7], in test [8] and in [9] was greater than 100 µM each time.
